For orientation: inhibition means the drop in the measured response relative to a control, in per cent. A lower inhibition goes with a response near the control.

We go through 6 molecules from ChEMBL document CHEMBL1121505, “Retinoic acid analogues. Synthesis and potential as cancer chemopreventive agents” (J Med Chem, 1980).

Holding throughout (type): functional
Assay [1] in a line: Inhibition of skin tumor promoter -induced mouse epidermal ornithine decarboxylase (ODC) activity on TPA-induced mouse epidermis at a dose of 17(nmol). The procedure, abridged:
(§1)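 Female CD-1 mice, 7–9 weeks, shaved dorsal skin 1–2 days before, no hair regrowth. Retinoid applied topically in 0.2 mL acetone 1 h before single topical TPA (10.5 μg, 17 nmol, in 0.2 mL acetone). Killed 5 h after TPA. Five mice per group, skins pooled. Epidermal 30000g supernatant in 50 mM sodium phosphate, 0.1 mM pyridoxal phosphate, 0.1 mM EDTA.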

A short description of assay [2]: Inhibition of skin tumor promoter -induced mouse epidermal ornithine decarboxylase (ODC) activity on TPA-induced mouse epidermis at a dose of 1.7(nmol). A digest of the protocol: as §1
A short description of assay [3]: Inhibition of skin tumor promoter -induced mouse epidermal ornithine decarboxylase (ODC) activity on TPA-induced mouse epidermis at a dose of 170(nmol). A digest of the protocol: as §1

With `CC1=C(/C=C/C(C)=C/C=C/C(C)=C/c2nn[nH]n2)C(C)(C)CCC1`, the values for the inhibition in assay [1], in assay [2] and in assay [3] were 13%, 3% and 2%, respectively.

For `CC(=O)Oc1cccc(/C=C/C=C(C)/C=C/C2=C(C)CCCC2(C)C)c1`, the inhibition in assay [1] was 46%; in assay [2], 3%; in assay [3], 92%.

On to `CCC1=C(/C=C/C(C)=C/C=C/C(C)=C/C(=O)O)C(C)(C)CCC1`, for which the inhibition in assay [1] turned out to be 86%; in assay [2], 66%; in assay [3], 87%.

In assay [2], `CC1=C(/C=C/C(C)=C/C=C/C(C)=C/C(=O)O)C(C)(C)CCC1` gave an inhibition of 91%.

On to `CCOC(=O)/C=C(C)/C=C/C=C(C)/C=C/C1=CC2CCC1C2` (stereo unspecified), for which the values for the inhibition in assay [1], in assay [2] and in assay [3] were 63%, 46% and 95%, respectively.

For the molecule `COCCOCCOC(=O)/C=C(C)/C=C/C=C(C)/C=C/C1=C(C)CCCC1(C)C`, the inhibition in assay [1] is 92%; in assay [2], 70%; in assay [3], 97%.
